# Data taken from ChEMBL document CHEMBL1137008, “Cancer preventive agents 9. Betulinic acid derivatives as potent cancer chemopreventive agents” (Bioorg Med Chem Lett, 2009).
# Experiments:
# [1] = Cytotoxicity against human Raji cells assessed as cell viability at 500 molar ratio after 48 hrs by trypan blue staining method; type: cell-based; conditions: read-out: Activity
# In short: (§1)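 Raji cells (EBV genome-carrying, Burkitt's lymphoma) grown in RPMI-1640 with 10% FBS; incubated 48 h at 37 °C with 4 mM n-butyric acid, 32 pM TPA and test compound in DMSO at stated compound/TPA molar ratio; viability determined by Trypan blue staining.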
# Raji [2] = test: Inhibition of TPA-induced EBV-early antigen activation in human Raji cells assessed as EA induction at 10 molar ratio after 48 hrs relative to TPA; type: cell-based; set-up: scale not given: the % may be the effect or the level left; conditions: human gammaherpesvirus 4
# In short: (§2)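 Raji cells (virus non-producer, spontaneous EA activation <0.1%) incubated 48 h at 37 °C with 4 mM n-butyric acid plus 32 pM TPA and compound in DMSO; smears stained by indirect immunofluorescence with NPC patient EBV-EA-positive serum, ≥500 cells counted; EA-positive cells expressed relative to butyrate+TPA control (100%); triplicates; IC50 as mol ratio to 32 pmol TPA.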
# [3] = Cytotoxicity against human Raji cells assessed as cell viability at 10 molar ratio after 48 hrs by trypan blue staining method; type: cell-based; conditions: read-out: Activity; in short: as §1
# [4] = Cytotoxicity against human Raji cells assessed as cell viability at 1000 molar ratio after 48 hrs by trypan blue staining method; type: cell-based; conditions: read-out: Activity; in short: as §1
# [5] = Cytotoxicity against human Raji cells assessed as cell viability at 100 molar ratio after 48 hrs by trypan blue staining method; type: cell-based; conditions: read-out: Activity; in short: as §1
# [6] = Inhibition of TPA-induced EBV-early antigen activation in human Raji cells assessed as EA induction after 48 hrs relative to TPA; type: cell-based, human gammaherpesvirus 4; in short: as §2
# Raji [7] = test: Inhibition of TPA-induced EBV-early antigen activation in human Raji cells assessed as EA induction at 500 molar ratio after 48 hrs relative to TPA; type: cell-based; set-up: scale not given: the % may be the effect or the level left; conditions: human gammaherpesvirus 4; in short: as §2
# Raji [8] = test: Inhibition of TPA-induced EBV-early antigen activation in human Raji cells assessed as EA induction at 1000 molar ratio after 48 hrs relative to TPA; type: cell-based; set-up: scale not given: the % may be the effect or the level left; conditions: human gammaherpesvirus 4; in short: as §2
# Raji [9] = test: Inhibition of TPA-induced EBV-early antigen activation in human Raji cells assessed as EA induction at 100 molar ratio after 48 hrs relative to TPA; type: cell-based; set-up: scale not given: the % may be the effect or the level left; conditions: human gammaherpesvirus 4; in short: as §2
SMILES,"viability at 48 h, 500 molar ratio [1] [%]",Activity (Raji [2]) [%],"viability at 48 h, 10 molar ratio [3] [%]","viability at 48 h, 1000 molar ratio [4] [%]","viability at 48 h, 100 molar ratio [5] [%]",IC50 [6] [molar ratio],Activity (Raji [7]) [%],Activity (Raji [8]) [%],Activity (Raji [9]) [%]
C=C(C)[C@@H]1CC[C@]2(C(=O)O)CC[C@]3(C)[C@H](CC[C@@H]4[C@@]5(C)C[C@H](O)C(C)(C)[C@@H]5CC[C@]43C)[C@@H]12,> 80,100,> 80,60,> 80,475,39.2,14.2,79
C=C(C)[C@@H]1CC[C@]2(C(=O)O)CC[C@]3(C)[C@H](CC[C@@H]4[C@@]5(C)CC[C@H](OC(=O)CCCCCCC/C=C\C/C=C\C/C=C\CC)C(C)(C)[C@@H]5CC[C@]43C)[C@@H]12,> 80,97,> 80,60,> 80,445,43.3,10.9,77.8
C=C(C)[C@@H]1CC[C@]2(C(=O)O)CC[C@]3(C)[C@H](CC[C@@H]4[C@@]5(C)CC[C@H](OC(=O)CCCCCCC/C=C\C/C=C\CCCCC)C(C)(C)[C@@H]5CC[C@]43C)[C@@H]12,> 80,94.8,> 80,60,> 80,390,37.9,7.3,75.9
C=C(C)[C@@H]1CC[C@]2(C(=O)O)CC[C@]3(C)[C@H](CC[C@@H]4[C@@]5(C)CC[C@H](OC(=O)C[C@H](C)CO)C(C)(C)[C@@H]5CC[C@]43C)[C@@H]12,> 80,93.1,> 80,70,> 80,303,29.3,0,70.1
C=C(C)[C@@H]1CC[C@]2(C(=O)O)CC[C@]3(C)[C@H](CC[C@@H]4[C@@]5(C)CC[C@H](OC(=O)CC/C=C\C/C=C\C/C=C\C/C=C\C/C=C\C/C=C\CC)C(C)(C)[C@@H]5CC[C@]43C)[C@@H]12,> 80,100,> 80,60,> 80,546,53.8,17,83.2
C=C(C)[C@@H]1CC[C@]2(C(=O)O)CC[C@]3(C)[C@H](CC[C@@H]4[C@@]5(C)CC[C@H](OC(=O)/C=C/C=C/C)C(C)(C)[C@@H]5CC[C@]43C)[C@@H]12,> 80,90.2,> 80,70,> 80,295,25.7,0,65.7
C=C(C)[C@@H]1CC[C@]2(C(=O)O)CC[C@]3(C)[C@H](CC[C@@H]4[C@@]5(C)CC[C@H](OC(=O)C[C@H](C)C(=O)O)C(C)(C)[C@@H]5CC[C@]43C)[C@@H]12,> 80,94.2,> 80,60,> 80,308,31.5,0,71
C=C(C)[C@@H]1CC[C@]2(C(=O)O)CC[C@]3(C)[C@H](CC[C@@H]4[C@@]5(C)CC[C@H](O)C(C)(C)[C@@H]5CC[C@]43C)[C@@H]12 [BETULINIC ACID],> 80,100,> 80,60,> 80,403,37.2,7.9,75.1
C=C(C)[C@@H]1CC[C@]2(C(=O)O)CC[C@]3(C)[C@H](CC[C@@H]4[C@@]5(C)C[C@H](OC(=O)CC(C)(C)C(=O)O)C(C)(C)[C@@H]5CC[C@]43C)[C@@H]12,> 80,95.3,> 80,60,> 80,352,35.6,5.7,73.1
C=C(C)[C@@H]1CC[C@]2(C(=O)O)CC[C@]3(C)[C@H](CC[C@@H]4[C@@]5(C)[C@@H](C(=O)O)[C@H](OC(=O)CC(C)(C)C(=O)O)C(C)(C)[C@@H]5CC[C@]43C)[C@@H]12,> 80,93.8,> 80,60,> 80,349,35,5.1,72
C=C(C)[C@@H]1CC[C@]2(C(=O)O)CC[C@]3(C)[C@H](CC[C@@H]4[C@@]5(C)CC[C@H](OC(=O)CC(C)(C)C(=O)O)C(C)(C)[C@@H]5CC[C@]43C)[C@@H]12 [BEVIRIMAT],> 80,–,> 80,60,> 80,396,36.1,6.1,74.2
C=C(C)[C@@H]1CC[C@]2(C(=O)O)CC[C@]3(C)[C@H](CC[C@@H]4[C@@]5(C)CC[C@H](OC(=O)CCC/C=C\C/C=C\C/C=C\C/C=C\CCCCC)C(C)(C)[C@@H]5CC[C@]43C)[C@@H]12,> 80,100,> 80,60,> 80,482,46.1,12.3,79
C=C(C)[C@@H]1CC[C@]2(C(=O)O)CC[C@]3(C)[C@H](CC[C@@H]4[C@@]5(C)CC[C@H](OC(=O)CCCCCCC/C=C\CCCCCCCC)C(C)(C)[C@@H]5CC[C@]43C)[C@@H]12,> 80,92.5,> 80,60,> 80,344,33.7,4.8,72.4
COc1cc(/C=C/C(=O)CC(=O)/C=C/c2ccc(O)c(OC)c2)ccc1O [CURCUMIN],> 80,100,> 80,60,> 80,341,22.8,0,81.7
C=C(C)[C@@H]1CC[C@]2(C(=O)O)CC[C@]3(C)[C@H](CC[C@@H]4[C@@]5(C)CC[C@H](OC(=O)C=C(C)C)C(C)(C)[C@@H]5CC[C@]43C)[C@@H]12,> 80,88.7,> 80,70,> 80,285,23.5,0,62.5
C=C(C)[C@@H]1CC[C@]2(C(=O)O)CC[C@]3(C)[C@H](CC[C@@H]4[C@@]5(C)CC[C@H](OC(=O)/C=C/C)C(C)(C)[C@@H]5CC[C@]43C)[C@@H]12,> 80,91.6,> 80,70,> 80,299,26.2,0,66.7
C=C(C)[C@@H]1CC[C@]2(C(=O)O)CC[C@]3(C)[C@H](CC[C@@H]4[C@@]5(C)CC[C@H](OC(=O)CCC/C=C\C/C=C\C/C=C\C/C=C\C/C=C\CC)C(C)(C)[C@@H]5CC[C@]43C)[C@@H]12,> 80,100,> 80,60,> 80,523,50.4,15.3,80.1
C=C(C)[C@@H]1CC[C@]2(C(=O)O)CC[C@]3(C)[C@H](CC[C@@H]4[C@@]5(C)CC[C@H](OC(=O)C[C@@H](C)C(=O)O)C(C)(C)[C@@H]5CC[C@]43C)[C@@H]12,> 80,94.7,> 80,60,> 80,309,31.8,0,71.2
